Measured values: ChEMBL document CHEMBL5303300, “EUbOPEN Chemogenomics Library - Multiplex” (2023)
Where “and” joins values, the source holds several entries; their conditions need not be identical. Identical values can stand only once.

Test system: U2OS
Test: Multiplex assay against U2OS
Type: toxicity, cell-based
Settings: human, number of replicates 2
Method in brief: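 Tubulin, mitochondrial-mass and membrane-permeability phenotypes are per cents of healthy-nucleus cells. Cells were gated by CellPathfinder machine learning into Hoechst high-intensity objects or normal cells, normal cells into healthy, pyknosed or fragmented nuclei, and pyknosed cells into mitotic or apoptotic. Before that, live cells stained at seeding with Hoechst33342, BioTracker Green Microtubule Cytoskeleton Dye, MitoTracker Red and Annexin V Alexa Fluor 680 were imaged on a CQ1 microscope at 37°C and 5% CO2 after compound addition.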

[1] = 12 h, 1 µM, compound concentration 1 uM
[2] = 12 h, 10 µM, compound concentration 10 uM
[3] = 24 h, 1 µM, compound concentration 1 uM
[4] = 24 h, 10 µM, compound concentration 10 uM
[5] = 48 h, 1 µM, compound concentration 1 uM
[6] = 48 h, 10 µM, compound concentration 10 uM

CNC(=O)c1c(F)cccc1Nc1nc(Nc2cc3c(cc2OC)CCN3C(=O)CN(C)C)nc2[nH]ccc12
Population Apoptotic (%) [1]: 57% and 62%
Population Healthy Nuclei (%) [1]: 60% and 80%
Population Hoechst High Intensity Objects (%) [1]: 0%
Population Membrane Permeable-Phenotype (%) [1]: 0% and 7%
Population Mitochondria Different-Phenotype (%) [1]: 0% and 8%
Population Mitotic Cells (%) [1]: 42% and 37%
Population Normal (%) [1]: 100%
Population Pyknosed Nuclei (%) [1]: 13% and 15%
Population Tubulin-Different-Phenotype (%) [1]: 80% and 46%
Population Apoptotic (%) [2]: 46% and 60%
Population Healthy Nuclei (%) [2]: 33% and 35%
Population Hoechst High Intensity Objects (%) [2]: 0% and 2%
Population Mitotic Cells (%) [2]: 53% and 39%
Population Normal (%) [2]: 100% and 97%
Population Tubulin-Different-Phenotype (%) [2]: 57% and 75%
Total Cell Count [2]: 815 and 281
Population Apoptotic (%) [3]: 46% and 59%
Population Healthy Nuclei (%) [3]: 55% and 80%
Population Hoechst High Intensity Objects (%) [3]: 0%
Population Membrane Permeable-Phenotype (%) [3]: 0% and 3%
Population Mitochondria Different-Phenotype (%) [3]: 0% and 7%
Population Mitotic Cells (%) [3]: 53% and 40%
Population Normal (%) [3]: 100%
Population Pyknosed Nuclei (%) [3]: 25% and 15%
Population Tubulin-Different-Phenotype (%) [3]: 87% and 50%
Population Apoptotic (%) [4]: 72% and 83%
Population Healthy Nuclei (%) [4]: 32% and 23%
Population Hoechst High Intensity Objects (%) [4]: 0% and 1%
Population Mitotic Cells (%) [4]: 27% and 16%
Population Normal (%) [4]: 100% and 98%
Population Tubulin-Different-Phenotype (%) [4]: 62% and 78%
Population Apoptotic (%) [5]: 72% and 78%
Population Healthy Nuclei (%) [5]: 61% and 82%
Population Hoechst High Intensity Objects (%) [5]: 1% and 0%
Population Membrane Permeable-Phenotype (%) [5]: 2% and 4%
Population Mitochondria Different-Phenotype (%) [5]: 2% and 5%
Population Mitotic Cells (%) [5]: 27% and 22%
Population Normal (%) [5]: 98% and 100%
Population Pyknosed Nuclei (%) [5]: 23% and 14%
Population Tubulin-Different-Phenotype (%) [5]: 91% and 62%
Population Apoptotic (%) [6]: 95% and 94%
Population Hoechst High Intensity Objects (%) [6]: 0% and 1%
Population Mitotic Cells (%) [6]: 4% and 5%
Population Normal (%) [6]: 100% and 98%
Population Tubulin-Different-Phenotype (%) [6]: 64% and 80%

COc1ccc(-c2cc3c(C)nc(N)nc3n([C@H]3CC[C@H](OCCO)CC3)c2=O)cn1 [PF-04691502]
Population Apoptotic (%) [1]: 50% and 76%
Population Healthy Nuclei (%) [1]: 57% and 78%
Population Hoechst High Intensity Objects (%) [1]: 0%
Population Membrane Permeable-Phenotype (%) [1]: 10% and 2%
Population Mitochondria Different-Phenotype (%) [1]: 0% and 1%
Population Mitotic Cells (%) [1]: 50% and 23%
Population Normal (%) [1]: 100%
Population Pyknosed Nuclei (%) [1]: 6% and 12%
Population Tubulin-Different-Phenotype (%) [1]: 84% and 83%
Population Apoptotic (%) [2]: 88% and 83%
Population Fragmented Nuclei (%) [2]: 25% and 13%
Population Healthy Nuclei (%) [2]: 46% and 54%
Population Hoechst High Intensity Objects (%) [2]: 3% and 2%
Population Membrane Permeable-Phenotype (%) [2]: 0% and 7%
Population Mitochondria Different-Phenotype (%) [2]: 0% and 3%
Population Mitotic Cells (%) [2]: 11% and 16%
Population Normal (%) [2]: 96% and 97%
Population Pyknosed Nuclei (%) [2]: 28% and 32%
Population Tubulin-Different-Phenotype (%) [2]: 80% and 50%
Population Apoptotic (%) [3]: 60% and 76%
Population Fragmented Nuclei (%) [3]: 19% and 10%
Population Healthy Nuclei (%) [3]: 66% and 75%
Population Hoechst High Intensity Objects (%) [3]: 0%
Population Membrane Permeable-Phenotype (%) [3]: 0% and 2%
Population Mitochondria Different-Phenotype (%) [3]: 0% and 1%
Population Mitotic Cells (%) [3]: 40% and 23%
Population Normal (%) [3]: 100% and 99%
Population Pyknosed Nuclei (%) [3]: 13% and 14%
Population Tubulin-Different-Phenotype (%) [3]: 91% and 84%
Population Apoptotic (%) [4]: 84% and 69%
Population Fragmented Nuclei (%) [4]: 12% and 17%
Population Healthy Nuclei (%) [4]: 46% and 50%
Population Hoechst High Intensity Objects (%) [4]: 2%
Population Membrane Permeable-Phenotype (%) [4]: 20% and 40%
Population Mitochondria Different-Phenotype (%) [4]: 7% and 15%
Population Mitotic Cells (%) [4]: 15% and 30%
Population Normal (%) [4]: 97%
Population Pyknosed Nuclei (%) [4]: 41% and 32%
Population Tubulin-Different-Phenotype (%) [4]: 59% and 65%
Population Apoptotic (%) [5]: 80% and 82%
Population Fragmented Nuclei (%) [5]: 10% and 8%
Population Healthy Nuclei (%) [5]: 80% and 69%
Population Hoechst High Intensity Objects (%) [5]: 0%
Population Membrane Permeable-Phenotype (%) [5]: 7% and 5%
Population Mitochondria Different-Phenotype (%) [5]: 5% and 4%
Population Mitotic Cells (%) [5]: 20% and 17%
Population Normal (%) [5]: 100% and 99%
Population Pyknosed Nuclei (%) [5]: 10% and 21%
Population Tubulin-Different-Phenotype (%) [5]: 82% and 85%
Population Apoptotic (%) [6]: 66% and 85%
Population Fragmented Nuclei (%) [6]: 19% and 10%
Population Healthy Nuclei (%) [6]: 22% and 26%
Population Hoechst High Intensity Objects (%) [6]: 0% and 4%
Population Membrane Permeable-Phenotype (%) [6]: 62% and 35%
Population Mitochondria Different-Phenotype (%) [6]: 37% and 18%
Population Mitotic Cells (%) [6]: 33% and 14%
Population Normal (%) [6]: 100% and 95%
Population Pyknosed Nuclei (%) [6]: 58% and 63%
Population Tubulin-Different-Phenotype (%) [6]: 87% and 70%

CN(C)CC#Cc1ccc2[nH]c3c(c2c1)-c1nc(N)ncc1CCC3
Population Apoptotic (%) [1]: 100% and 38%
Population Fragmented Nuclei (%) [1]: 30% and 13%
Population Healthy Nuclei (%) [1]: 61% and 68%
Population Hoechst High Intensity Objects (%) [1]: 3% and 0%
Population Membrane Permeable-Phenotype (%) [1]: 5% and 1%
Population Mitochondria Different-Phenotype (%) [1]: 2% and 1%
Population Normal (%) [1]: 96% and 99%
Population Pyknosed Nuclei (%) [1]: 7% and 17%
Population Tubulin-Different-Phenotype (%) [1]: 61% and 84%
Population Apoptotic (%) [2]: 50% and 17%
Population Healthy Nuclei (%) [2]: 33% and 56%
Population Hoechst High Intensity Objects (%) [2]: 0%
Population Membrane Permeable-Phenotype (%) [2]: 10% and 5%
Population Mitochondria Different-Phenotype (%) [2]: 0% and 4%
Population Mitotic Cells (%) [2]: 50% and 82%
Population Normal (%) [2]: 100% and 99%
Population Tubulin-Different-Phenotype (%) [2]: 20% and 47%
Population Apoptotic (%) [3]: 75% and 53%
Population Fragmented Nuclei (%) [3]: 30% and 17%
Population Healthy Nuclei (%) [3]: 57% and 58%
Population Hoechst High Intensity Objects (%) [3]: 1% and 0%
Population Membrane Permeable-Phenotype (%) [3]: 0% and 3%
Population Mitochondria Different-Phenotype (%) [3]: 0% and 1%
Population Mitotic Cells (%) [3]: 25% and 46%
Population Normal (%) [3]: 98% and 99%
Population Pyknosed Nuclei (%) [3]: 12% and 23%
Population Tubulin-Different-Phenotype (%) [3]: 58% and 82%
Population Apoptotic (%) [4]: 66% and 24%
Population Healthy Nuclei (%) [4]: 31% and 39%
Population Hoechst High Intensity Objects (%) [4]: 0%
Population Membrane Permeable-Phenotype (%) [4]: 27% and 15%
Population Mitochondria Different-Phenotype (%) [4]: 9% and 4%
Population Mitotic Cells (%) [4]: 33% and 75%
Population Normal (%) [4]: 100% and 99%
Population Tubulin-Different-Phenotype (%) [4]: 45% and 49%
Population Apoptotic (%) [5]: 45% and 69%
Population Fragmented Nuclei (%) [5]: 37% and 13%
Population Healthy Nuclei (%) [5]: 52% and 69%
Population Hoechst High Intensity Objects (%) [5]: 0%
Population Membrane Permeable-Phenotype (%) [5]: 7% and 3%
Population Mitochondria Different-Phenotype (%) [5]: 5% and 0%
Population Mitotic Cells (%) [5]: 54% and 30%
Population Normal (%) [5]: 99% and 100%
Population Pyknosed Nuclei (%) [5]: 11% and 17%
Population Tubulin-Different-Phenotype (%) [5]: 67% and 77%
Population Apoptotic (%) [6]: 50%
Population Healthy Nuclei (%) [6]: 19% and 48%
Population Hoechst High Intensity Objects (%) [6]: 0%
Population Membrane Permeable-Phenotype (%) [6]: 20% and 28%
Population Mitochondria Different-Phenotype (%) [6]: 0% and 2%
Population Mitotic Cells (%) [6]: 50% and 49%
Population Normal (%) [6]: 100% and 99%
Population Tubulin-Different-Phenotype (%) [6]: 20% and 45%
